Assay results from ChEMBL document CHEMBL1150643, “Bioactive constituents of Cedrelopsis microfoliata” (J Nat Prod, 2002).
In brackets after ≈: the same amount, converted by molar mass.

How the values were obtained:
[1] = biological target: Estrogen receptor beta (Homo sapiens) (UniProt Q92731); experiment: Agonist activity at ERbeta expressed in human HEK293 cells assessed as induction of estrogenic response at 10 to 100 ug/mL by luciferase reporter gene assay relative to 17beta estradiol; assay type: functional, cell-based
Sequence of Estrogen receptor beta (Homo sapiens) (Q92731 whole entry): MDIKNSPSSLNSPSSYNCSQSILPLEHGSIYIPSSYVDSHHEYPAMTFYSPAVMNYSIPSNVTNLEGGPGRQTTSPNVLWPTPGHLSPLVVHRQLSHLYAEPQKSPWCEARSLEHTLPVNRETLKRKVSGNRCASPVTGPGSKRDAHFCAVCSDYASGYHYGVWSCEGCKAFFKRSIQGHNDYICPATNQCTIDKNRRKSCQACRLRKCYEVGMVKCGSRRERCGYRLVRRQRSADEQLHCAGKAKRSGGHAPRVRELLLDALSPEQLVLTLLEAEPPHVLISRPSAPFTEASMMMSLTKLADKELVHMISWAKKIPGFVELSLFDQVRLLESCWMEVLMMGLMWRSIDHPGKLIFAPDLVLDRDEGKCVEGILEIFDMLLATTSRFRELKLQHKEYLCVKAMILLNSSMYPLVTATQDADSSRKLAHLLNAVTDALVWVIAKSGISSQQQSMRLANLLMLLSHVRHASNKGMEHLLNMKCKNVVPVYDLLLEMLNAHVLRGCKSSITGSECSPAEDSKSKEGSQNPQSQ

[2] = biological target: T1, Estrogen receptor (Homo sapiens) (UniProt P03372); experiment: Agonist activity at ERalpha expressed in human HEK293 cells assessed as induction of estrogenic response at 10 to 100 ug/mL by luciferase reporter gene assay relative to 17beta estradiol; assay type: functional, cell-based
T1 sequence (whole entry): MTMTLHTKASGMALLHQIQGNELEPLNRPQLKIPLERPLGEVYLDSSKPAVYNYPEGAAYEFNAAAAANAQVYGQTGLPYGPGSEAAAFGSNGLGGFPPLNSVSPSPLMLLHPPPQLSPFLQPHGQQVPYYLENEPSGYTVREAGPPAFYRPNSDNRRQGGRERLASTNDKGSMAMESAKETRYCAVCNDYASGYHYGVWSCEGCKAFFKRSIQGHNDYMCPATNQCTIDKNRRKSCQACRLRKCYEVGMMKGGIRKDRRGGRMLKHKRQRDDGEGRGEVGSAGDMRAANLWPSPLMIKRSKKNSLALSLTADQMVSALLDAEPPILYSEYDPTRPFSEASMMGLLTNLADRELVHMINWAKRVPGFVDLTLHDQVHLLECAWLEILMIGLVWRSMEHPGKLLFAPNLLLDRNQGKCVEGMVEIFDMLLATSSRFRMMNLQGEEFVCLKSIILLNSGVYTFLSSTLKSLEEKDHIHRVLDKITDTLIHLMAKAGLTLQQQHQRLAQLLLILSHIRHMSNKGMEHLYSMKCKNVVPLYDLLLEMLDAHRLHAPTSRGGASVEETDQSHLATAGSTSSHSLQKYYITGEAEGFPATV

[3] = Superoxide scavenging activity by chemiluminescence assay
Outline: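 Cell-free xanthine oxidase system in PBS pH 7.4 with a serial dilution of sample. Added hypoxanthine (final 1 mM), lucigenin (0.1 mM), and either buffer or SOD (10 U/mL); started with xanthine oxidase (10 mU/mL). Chemiluminescence read each minute for 15 min. Activity taken from the SOD-inhibitable signal. Uric acid formation at 290 nm checked for direct xanthine oxidase effects.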

[4] = Inhibition of luminol-induced chemiluminescence of reactive oxygen metabolites in opsonized zymosan-induced human PMNC by chemiluminescence assay; assay type: functional
Outline: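 PMNs from buffy coats of healthy volunteers, isolated on Ficoll-Hypaque and suspended in HBSS. Cells were mixed with a dilution range of sample plus luminol (0.1 mM), then activated with human-serum-opsonized zymosan (0.8 mg/mL). Luminescence read every 2 min over 30 min. Inhibition calculated from maximum peak levels against a control of cells, luminol and buffer.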

Question: With COc1c(O)c(CC=C(C)C)c(O)c2c1O[C@@H](c1ccccc1)CC2=O as the compound, how does the Activity [1] read?
Answer: 20%

Question: What about the Activity [2] of the same compound?
Answer: 20%

Question: Which IC50 [3] does the source give for COc1c(O)c(CC=C(C)C)c2c(c1O)C(=O)C[C@@H](c1ccccc1)O2 [AGRANDOL] here?
Answer: 3 µg/mL (≈ 8.46 µM)

Question: What about the IC50 [4] of the same compound?
Answer: 3.2 µg/mL

Question: And the Activity [1]?
Answer: 20%

Question: What about the Activity [2] of the same compound?
Answer: 20%

Question: With CC1(C)C=Cc2c(c(O)cc3oc(=O)ccc23)O1 [CEDRECOUMARIN A] as the compound, how does the IC50 [3] read?
Answer: 0.2 µg/mL (≈ 0.819 µM)

Question: And the IC50 [4]?
Answer: 13 µg/mL

Question: What about the Activity [1] of the same compound?
Answer: 20%

Question: What about the Activity [2] of the same compound?
Answer: 20%

Question: Which results are given for CO[C@]1(CC=C(C)C)C(=O)[C@@](O)(C(=O)/C=C/c2ccccc2)C(=O)C(CC=C(C)C)=C1O [MICROFOLIAN]?
Answer: IC50 [3]: 3 µg/mL (≈ 6.84 µM); IC50 [4]: 4 µg/mL
